Structures are written as SMILES. pIC50: −log10 of the molar value.

Data on 15 compounds can be found in ChEMBL document CHEMBL1145361, “3-Amino-1-alkyl-cyclopentane carboxamides as small molecule antagonists of the human and murine CC chemokine receptor 2” (Bioorg Med Chem Lett, 2007).

Chain of C-C chemokine receptor type 2 (Mus musculus, UniProt P51683) (P51683 whole entry): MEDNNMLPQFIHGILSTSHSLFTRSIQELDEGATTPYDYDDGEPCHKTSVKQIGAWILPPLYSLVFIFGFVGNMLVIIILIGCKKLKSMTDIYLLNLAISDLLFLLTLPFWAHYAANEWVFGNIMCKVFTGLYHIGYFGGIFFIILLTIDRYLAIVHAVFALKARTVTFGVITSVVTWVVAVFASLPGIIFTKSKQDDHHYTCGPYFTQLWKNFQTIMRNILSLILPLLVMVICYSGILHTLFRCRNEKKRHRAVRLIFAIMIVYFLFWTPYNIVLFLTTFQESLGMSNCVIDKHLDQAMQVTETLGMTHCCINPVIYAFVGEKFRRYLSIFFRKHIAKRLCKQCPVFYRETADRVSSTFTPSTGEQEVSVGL
Chain of C-C chemokine receptor type 2 (Homo sapiens, UniProt P41597, I40L) (P41597 whole entry I40L): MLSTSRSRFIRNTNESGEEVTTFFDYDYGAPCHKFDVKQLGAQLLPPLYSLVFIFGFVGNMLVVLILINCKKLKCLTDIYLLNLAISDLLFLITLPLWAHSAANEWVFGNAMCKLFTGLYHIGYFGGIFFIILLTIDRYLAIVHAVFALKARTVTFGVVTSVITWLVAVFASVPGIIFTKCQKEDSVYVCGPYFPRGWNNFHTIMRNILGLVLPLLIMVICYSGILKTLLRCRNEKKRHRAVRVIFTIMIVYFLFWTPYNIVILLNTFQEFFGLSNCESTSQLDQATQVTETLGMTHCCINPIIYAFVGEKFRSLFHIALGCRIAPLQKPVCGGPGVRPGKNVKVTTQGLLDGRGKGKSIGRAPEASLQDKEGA
Chain of C-C chemokine receptor type 2 (Homo sapiens, UniProt P41597) (P41597 whole entry): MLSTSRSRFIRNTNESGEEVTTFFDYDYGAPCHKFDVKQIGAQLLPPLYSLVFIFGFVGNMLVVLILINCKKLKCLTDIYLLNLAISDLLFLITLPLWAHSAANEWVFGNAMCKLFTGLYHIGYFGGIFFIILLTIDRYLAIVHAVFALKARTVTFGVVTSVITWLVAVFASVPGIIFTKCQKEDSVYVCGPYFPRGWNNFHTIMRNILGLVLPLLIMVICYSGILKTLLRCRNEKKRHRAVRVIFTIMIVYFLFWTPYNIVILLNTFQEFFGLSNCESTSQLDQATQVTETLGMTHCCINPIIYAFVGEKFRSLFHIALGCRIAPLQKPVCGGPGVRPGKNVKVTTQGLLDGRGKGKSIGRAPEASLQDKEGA
Chain of C-C chemokine receptor type 2 (Mus musculus) (P51683 whole entry, looked up): as the sequence (P51683 whole entry) above

The first experiment has as its target C-C chemokine receptor type 2 (Homo sapiens, UniProt P41597, I40L). Description: Displacement of [125I]MCP1 from human CCR2 I40L mutant expressed in CHO cells. The class given is cell-based. In outline: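 Radioligand competition was run at room temperature for 45 min in 50 mM Hepes, 5 mM MgCl2, 1 mM CaCl2, pH 7.4, with 0.5% BSA and protease inhibitors. The reaction was stopped by filtration through GF/B filters presoaked in 0.10% polyethyleneimine to separate bound from free ligand.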
(In general: Displacement assays read how much labelled ligand stays bound in the presence of the test substance.)
As usually defined, the pIC50 is the negative decadic logarithm of the IC50, by convention in mol/L. A high value points to a low IC50. Turning to `C[C@H]1CN(C2CCC(C(=O)NCc3cc(C(F)(F)F)cc(C(F)(F)F)c3)(C3CC3)C2)CC[C@]12C=Cc1ccccc12` (stereo partly specified), the negative-log IC50 (pIC50) was 8.19.

Take `CSC[C@]1(C(=O)NCc2cc(F)cc(C(F)(F)F)c2)CC[C@@H](N2CC[C@]3(C=Cc4ccccc43)[C@@H](C)C2)C1`: the pIC50 is 8.46.

Compound `CCC1(C(=O)NCc2cc(F)cc(C(F)(F)F)c2)CCC(N2CC[C@]3(C=Cc4ccccc43)[C@@H](C)C2)C1` (stereo partly specified) gave a pIC50 of 8.48.

Take `CCCCCCC1(C(=O)NCc2cc(F)cc(C(F)(F)F)c2)CCC(N2CC[C@]3(C=Cc4ccccc43)[C@@H](C)C2)C1` (stereo partly specified): the negative-log IC50 (pIC50) was 7.57. Compared with the last compound, the pIC50 is 0.91 log units lower.

Regarding `CS[C@]1(C(=O)NCc2cc(F)cc(C(F)(F)F)c2)CC[C@@H](N2CC[C@]3(C=Cc4ccccc43)[C@@H](C)C2)C1`, the pIC50 is 7.17.

As to `C[C@H]1CN(C2CCC(CC3CCC3)(C(=O)NCc3cc(F)cc(C(F)(F)F)c3)C2)CC[C@]12C=Cc1ccccc12` (single isomer, unassigned; diastereomer 3), the pIC50 is 6.87. Compared with the last compound, the pIC50 is 0.30 log units lower.

`CC(C)C[C@]1(C(=O)NCc2cc(F)cc(C(F)(F)F)c2)CC[C@@H](N2CC[C@]3(C=Cc4ccccc43)[C@@H](C)C2)C1` showed a negative logarithm of the IC50 (pIC50) of 8.41.

With `C[C@H]1CN([C@@H]2CC[C@](C)(C(=O)NCc3cc(F)cc(C(F)(F)F)c3)C2)CC[C@]12C=Cc1ccccc12`, the pIC50 is 8.40.

The compound `C[C@H]1CN(C2CCC(CC3CCC3)(C(=O)NCc3cc(F)cc(C(F)(F)F)c3)C2)CC[C@]12C=Cc1ccccc12` (single isomer, unassigned; diastereomer 2) gave a pIC50 of 7.49. Against the preceding compound, the pIC50 is 0.91 log units lower.

The compound `CCC[C@]1(C(=O)NCc2cc(C(F)(F)F)cc(C(F)(F)F)c2)CC[C@@H](N2CC[C@]3(C=Cc4ccccc43)[C@@H](C)C2)C1` had a pIC50 of 7.80.

Consider `C[C@H]1CN([C@@H]2CC[C@@](C(=O)NCc3cc(F)cc(C(F)(F)F)c3)(C3CC3)C2)CC[C@]12C=Cc1ccccc12`, for which the pIC50 was 8.72.

With `CC(C)[C@]1(C(=O)NCc2cc(C(F)(F)F)cc(C(F)(F)F)c2)CC[C@@H](N2CC[C@]3(C=Cc4ccccc43)[C@@H](C)C2)C1`, the pIC50 is 8.12.

`C[C@H]1CN([C@@H]2CC[C@](CC3CCC3)(C(=O)NCc3cc(C(F)(F)F)cc(C(F)(F)F)c3)C2)CC[C@]12C=Cc1ccccc12` had a pIC50 of 7.72.

`C[C@H]1CN([C@@H]2CC[C@](C)(C(=O)NCc3cc(C(F)(F)F)cc(C(F)(F)F)c3)C2)CC[C@]12C=Cc1ccccc12`: the pIC50 is 8.05.

A further experiment addresses C-C chemokine receptor type 2 (Homo sapiens, UniProt P41597). Description: Inhibition of Ca2+ flux in human monocytes. The class given is functional, cell-based.
As for `CC(C)C[C@]1(C(=O)NCc2cc(F)cc(C(F)(F)F)c2)CC[C@@H](N2CC[C@]3(C=Cc4ccccc43)[C@@H](C)C2)C1`, the pIC50 is 8.69.

`C[C@H]1CN([C@@H]2CC[C@@](C(=O)NCc3cc(F)cc(C(F)(F)F)c3)(C3CC3)C2)CC[C@]12C=Cc1ccccc12` showed a negative logarithm of the IC50 (pIC50) of 9.20.

The next experiment concerns the target C-C chemokine receptor type 2 (Mus musculus) (UniProt P51683). The experiment is described as follows: Displacement of [125I]MCP1 from mouse CCR2 receptor expressed in CHO cells at 1 uM. Type of experiment: cell-based.
As to `C[C@H]1CN(C2CCC(CC3CCC3)(C(=O)NCc3cc(F)cc(C(F)(F)F)c3)C2)CC[C@]12C=Cc1ccccc12` (single isomer, unassigned; diastereomer 4), the Activity was 49%.

The next experiment has as its target C-C chemokine receptor type 2 (Mus musculus, UniProt P51683). Description: Displacement of [125I]MCP1 from mouse CCR2 receptor expressed in CHO cells. The class given is cell-based.
With `C[C@H]1CN(C2CCC(C(=O)NCc3cc(C(F)(F)F)cc(C(F)(F)F)c3)(C3CC3)C2)CC[C@]12C=Cc1ccccc12` (stereo partly specified), the negative logarithm of the IC50 (pIC50) is 7.35.

Consider `CSC[C@]1(C(=O)NCc2cc(F)cc(C(F)(F)F)c2)CC[C@@H](N2CC[C@]3(C=Cc4ccccc43)[C@@H](C)C2)C1`, for which the pIC50 was 7.77. This pIC50 lies 0.42 log units higher than the previous one.

`CCC1(C(=O)NCc2cc(F)cc(C(F)(F)F)c2)CCC(N2CC[C@]3(C=Cc4ccccc43)[C@@H](C)C2)C1` (stereo partly specified): the negative logarithm of the IC50 (pIC50) was 8.46.

For the compound `CCCCCCC1(C(=O)NCc2cc(F)cc(C(F)(F)F)c2)CCC(N2CC[C@]3(C=Cc4ccccc43)[C@@H](C)C2)C1` (stereo partly specified), the negative logarithm of the IC50 (pIC50) was 6.89.

`CS[C@]1(C(=O)NCc2cc(F)cc(C(F)(F)F)c2)CC[C@@H](N2CC[C@]3(C=Cc4ccccc43)[C@@H](C)C2)C1` gave a negative logarithm of the IC50 (pIC50) of 6.71. The pIC50 values of the last two compounds are within 0.2 log units of each other.

The compound `C[C@H]1CN(C2CCC(CC3CCC3)(C(=O)NCc3cc(F)cc(C(F)(F)F)c3)C2)CC[C@]12C=Cc1ccccc12` (single isomer, unassigned; diastereomer 3) gave a pIC50 of 6.25. Against the preceding compound, the pIC50 is 0.46 log units lower.

The compound `CC(C)C[C@]1(C(=O)NCc2cc(F)cc(C(F)(F)F)c2)CC[C@@H](N2CC[C@]3(C=Cc4ccccc43)[C@@H](C)C2)C1` gave a pIC50 of 8.12.

The compound `C[C@H]1CN([C@@H]2CC[C@](C)(C(=O)NCc3cc(F)cc(C(F)(F)F)c3)C2)CC[C@]12C=Cc1ccccc12` gave a negative logarithm of the IC50 (pIC50) of 7.24. Compared with the last compound, the pIC50 is 0.88 log units lower.

`C[C@H]1CN(C2CCC(CC3CCC3)(C(=O)NCc3cc(F)cc(C(F)(F)F)c3)C2)CC[C@]12C=Cc1ccccc12` (single isomer, unassigned; diastereomer 2) showed a negative-log IC50 (pIC50) of 6.83.

In turn, `CCC[C@]1(C(=O)NCc2cc(C(F)(F)F)cc(C(F)(F)F)c2)CC[C@@H](N2CC[C@]3(C=Cc4ccccc43)[C@@H](C)C2)C1` showed a pIC50 of 7.35.

In turn, `C[C@H]1CN([C@@H]2CC[C@@](C(=O)NCc3cc(F)cc(C(F)(F)F)c3)(C3CC3)C2)CC[C@]12C=Cc1ccccc12` had a pIC50 of 8.10.

For the compound `CC(C)[C@]1(C(=O)NCc2cc(C(F)(F)F)cc(C(F)(F)F)c2)CC[C@@H](N2CC[C@]3(C=Cc4ccccc43)[C@@H](C)C2)C1`, the pIC50 was 7.82. This pIC50 is 0.28 log units lower than that of the compound before.

In the case of `C[C@H]1CN([C@@H]2CC[C@](CC3CCC3)(C(=O)NCc3cc(C(F)(F)F)cc(C(F)(F)F)c3)C2)CC[C@]12C=Cc1ccccc12`, the pIC50 is 7.19. This pIC50 lies 0.63 log units lower than the previous one.

Consider `C[C@H]1CN([C@@H]2CC[C@](C)(C(=O)NCc3cc(C(F)(F)F)cc(C(F)(F)F)c3)C2)CC[C@]12C=Cc1ccccc12`, for which the pIC50 is 6.90.
